The list is not random: actives were taken first. Their share in the collection is about 2.1%.
CRFBP-R2 agonist – CRF-BP/CRF-R2 complex agonism | HEK293 CRF-R2/CRF-BP, calcium dye fluorescence (FLIPR); percent of saturating CRF peptide response | activation, % at 13.2 µM | 0.46% of 350,000 active | AID 588473;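 active = activation of at least 50%, plus an integration ratio under a set limit after plate pattern correction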
zfTRPN1 agonist – zebrafish TRPN1 (NompC) channel agonism. HEK293 zebrafish TRPN1-YFP, Fluo-8 calcium fluorescence; 100% = response to 87 µM carbachol. activation, % at 3 µM. 0.18% of 220,000 active. AID 1424;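 active = activation above its plate's cutoff, the mean activation of test wells on that plate plus 3 SD, cut at about 19% in these data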
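Material: zebrafish TRPN1-YFP in HEK293 cells; Doses: single test compound dose, 3 µM nominal, 0.3% DMSO; Timing: dye loading 1 h at 37 °C, then 30 min room temperature; Technique: intracellular calcium fluorescence with Fluo-8; Benchmarks: high carbachol 87 µM, low DMSO alone.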
CRFBP-R2 block – CRF-BP/CRF-R2 complex antagonism; 0.59% of 350,000 active; inhibition, % at 11.8 µM; AID 588475; HEK293 CRF-R2/CRF-BP, CRF-induced calcium fluorescence;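 active = inhibition of the ligand-induced calcium signal above about 50% at the single tested concentration, limit read from the data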
VIM-2 inh – blocks Pseudomonas aeruginosa VIM-2 metallo-beta-lactamase; purified VIM-2, nitrocefin hydrolysis, epi-absorbance fluorescence; inhibition, % at 5.6 µM; 0.89% of 290,000 active; AID 1527;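 active = inhibition above the mean of all tested compounds plus 3 SD, cutoff set per screening run, cut at about 7.5% in these data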;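 note: red hydrolysis product quenches plate fluorescence so inhibitors raise well fluorescence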
TRPML3 agonist – agonists of human TRPML3 channel; AID 1448; activation, % at 3 µM; HEK293 TRPML3-YFP, Fluo-8 calcium fluorescence; 100% = the carbachol control signal; Q8TDD5; 0.29% of 220,000 active;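 active = activation above its plate's cutoff, the mean activation of the plate's test wells plus 3 SD, cut at about 12% in these data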
Target sequence (Q8TDD5 whole entry, looked up): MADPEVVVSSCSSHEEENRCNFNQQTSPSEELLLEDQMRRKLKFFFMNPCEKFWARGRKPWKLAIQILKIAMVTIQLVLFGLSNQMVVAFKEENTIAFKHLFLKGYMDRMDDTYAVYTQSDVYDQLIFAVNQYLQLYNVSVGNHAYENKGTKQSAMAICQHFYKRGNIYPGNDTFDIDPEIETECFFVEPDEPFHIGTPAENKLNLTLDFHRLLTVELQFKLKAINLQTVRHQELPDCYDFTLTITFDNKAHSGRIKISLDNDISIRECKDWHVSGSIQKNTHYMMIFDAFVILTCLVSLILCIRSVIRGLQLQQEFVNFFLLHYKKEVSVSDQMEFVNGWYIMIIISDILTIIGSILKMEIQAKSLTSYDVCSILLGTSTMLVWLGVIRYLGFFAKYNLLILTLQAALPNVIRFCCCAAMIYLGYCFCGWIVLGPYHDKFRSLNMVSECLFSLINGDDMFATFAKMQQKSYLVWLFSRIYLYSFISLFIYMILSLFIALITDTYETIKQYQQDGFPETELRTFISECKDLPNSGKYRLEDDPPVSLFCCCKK
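Test system: TRPML3-YFP stable HEK293 cells. Doses: single point at 3 µM. Incubation: dye loading 1 h 37 °C then 30 min ambient, 125 s read. Signal: Fluo-8 calcium dye fluorescence, ex 470-495, em 515-575 nm. Measure: percent activation from peak-to-basal fluorescence ratio, scaled between DMSO and carbachol.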
IMP-1 inh – inhibitors of Pseudomonas aeruginosa IMP-1 metallo-beta-lactamase; purified IMP-1, nitrocefin hydrolysis, epi-absorbance fluorescence; inhibition, % at 5.6 µM; 0.45% of 290,000 active; AID 1556;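 active = inhibition above the mean plus 3 SD of all compounds in the same screening run, cut at about 4.5% in these data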
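System: purified recombinant IMP-1 beta-lactamase. Medium: Zinc- and detergent-supplemented HEPES buffer, pH 7.1. Compound: one 5.6 µM dose […]. Schedule: 15 min preincubation plus 25 min reaction at 25 °C. Technique: Epi-absorbance fluorescence, 480 nm excitation, 530 nm emission.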
Numbers stand for hits.

What do the screens show for `C#CCOCCOCCOCCNc1nc(N2CCN(C(=O)[C@H]([C@@H](C)CC)n3cc([C@@H](N)CO)nn3)CC2)nc(N2CCN(C(=O)[C@H](CCCCN)n3cc([C@@H](N)C(C)CC)nn3)CC2)n1` (some centres undefined)?
CRFBP-R2 agonist: inactive; zfTRPN1 agonist: inactive; CRFBP-R2 block: inactive; VIM-2 inh: inactive; TRPML3 agonist: inactive; IMP-1 inh: 14

What do the screens show for `CCC(=O)OCc1c(C(F)(F)F)nn(C)c1Sc1ccc(F)cc1`?
CRFBP-R2 agonist: inactive; zfTRPN1 agonist: inactive; CRFBP-R2 block: 51; VIM-2 inh: inactive; TRPML3 agonist: inactive; IMP-1 inh: inactive

What do the screens show for `Cc1ncsc1C(=O)N1CCCC(C(=O)c2ccc3ccccc3c2)C1` (centres undefined)?
CRFBP-R2 agonist: inactive; CRFBP-R2 block: 60; VIM-2 inh: inactive; IMP-1 inh: inactive

What do the screens show for `COc1ccc(F)cc1C(=O)C1CCCN(C(=O)Cc2c(C)noc2C)C1` (centres undefined)?
CRFBP-R2 agonist: inactive; zfTRPN1 agonist: inactive; CRFBP-R2 block: inactive; VIM-2 inh: 8.3; TRPML3 agonist: inactive; IMP-1 inh: inactive

How did CCCN1CCN(CCCNC(=O)Cn2nc(-c3ccc(C)cc3)ccc2=O)CC1 do in these assays?
CRFBP-R2 agonist: inactive; zfTRPN1 agonist: inactive; CRFBP-R2 block: inactive; VIM-2 inh: inactive; TRPML3 agonist: inactive; IMP-1 inh: 6.3

Results for CCOC(=O)C(Sc1nnc(-c2ccncc2)o1)C(C)=O (centres undefined) ?
CRFBP-R2 agonist: inactive; zfTRPN1 agonist: inactive; CRFBP-R2 block: 94; VIM-2 inh: inactive; TRPML3 agonist: inactive; IMP-1 inh: inactive

Results for N#C/C(=C(/O)COc1ccccc1)c1nc2ccccc2s1 ?
CRFBP-R2 agonist: inactive; zfTRPN1 agonist: inactive; CRFBP-R2 block: inactive; VIM-2 inh: inactive; TRPML3 agonist: inactive; IMP-1 inh: inactive

What do the screens show for `COc1cccc(C(=O)COc2ccc(NC(=O)c3ccccc3)cc2)c1`?
CRFBP-R2 agonist: inactive; CRFBP-R2 block: inactive; VIM-2 inh: inactive; IMP-1 inh: inactive

Results for COc1cc(/C=N/Nc2ccc(Cl)c(C(=O)O)c2)ccc1OC(=O)c1ccccc1F ?
CRFBP-R2 agonist: inactive; CRFBP-R2 block: inactive; VIM-2 inh: inactive; IMP-1 inh: inactive

What do the screens show for `Cc1noc(C)c1S(=O)(=O)N(C)C[C@H]1Oc2c(NC(=O)C3CCCCC3)cccc2C(=O)N([C@H](C)CO)C[C@@H]1C`?
CRFBP-R2 agonist: inactive; CRFBP-R2 block: inactive

What do the screens show for `COc1ccc(NC(=O)c2cc(-c3ccccc3Cl)on2)cc1`?
CRFBP-R2 agonist: inactive; CRFBP-R2 block: inactive; VIM-2 inh: inactive; IMP-1 inh: inactive

Results for O=[N+]([O-])c1ccc(N(c2ccccc2)c2ccccc2)cc1 ?
CRFBP-R2 agonist: 54; zfTRPN1 agonist: inactive; CRFBP-R2 block: inactive; VIM-2 inh: inactive; TRPML3 agonist: inactive; IMP-1 inh: inactive

Results for O=C(O)c1cnn(-c2nc(-c3ccc(Cl)c(Cl)c3)cs2)c1C(F)(F)F ?
CRFBP-R2 agonist: inactive; CRFBP-R2 block: 50; VIM-2 inh: inactive; IMP-1 inh: inactive

What do the screens show for `Cc1ccc(Nc2nc(N)nc(CSc3nc(C)cc(C)n3)n2)cc1`?
CRFBP-R2 agonist: inactive; zfTRPN1 agonist: inactive; CRFBP-R2 block: inactive; VIM-2 inh: inactive; TRPML3 agonist: inactive; IMP-1 inh: 4.9

Results for C=CCNC(=O)c1onc(CS(=O)(=O)c2cc(C)cc(C)c2)c1C(=O)NCC=C ?
CRFBP-R2 agonist: inactive; CRFBP-R2 block: inactive

How did C=CCN1C=CC(=CC=C(C#N)C#N)C=C1 do in these assays?
CRFBP-R2 agonist: 67; zfTRPN1 agonist: inactive; CRFBP-R2 block: inactive; VIM-2 inh: inactive; TRPML3 agonist: inactive; IMP-1 inh: inactive

Results for O=C(Cc1cccc(NC(=O)C2CCN(S(=O)(=O)c3cccc([N+](=O)[O-])c3)CC2)c1)Nc1cccc(C(=O)N2CCCCC2)c1 ?
CRFBP-R2 agonist: inactive; CRFBP-R2 block: inactive

What do the screens show for `CCCNC(=O)C1CCN(S(=O)(=O)c2c(C)noc2/C=C\c2ccc(OC)cc2)CC1`?
CRFBP-R2 agonist: inactive; zfTRPN1 agonist: inactive; CRFBP-R2 block: inactive; VIM-2 inh: inactive; TRPML3 agonist: inactive; IMP-1 inh: inactive

Results for CS(=O)(=O)N(CC(=O)N1CCCC1)c1cccc(C(F)(F)F)c1 ?
CRFBP-R2 agonist: inactive; CRFBP-R2 block: inactive

What do the screens show for `Cc1onc(-c2c(F)cccc2Cl)c1C(=O)N1CCN(c2ncc(Br)cn2)CC1`?
CRFBP-R2 agonist: inactive; zfTRPN1 agonist: inactive; CRFBP-R2 block: 74; VIM-2 inh: inactive; TRPML3 agonist: inactive; IMP-1 inh: inactive

What do the screens show for `CCOC(=O)c1nn(-c2ccc(C)c(C)c2)c(=O)c(C#N)c1C`?
CRFBP-R2 agonist: inactive; CRFBP-R2 block: inactive; VIM-2 inh: inactive; IMP-1 inh: inactive

What do the screens show for `CCOC(=O)C1CCCN(C(=O)c2ccc(Cl)c(S(=O)(=O)N3CCCCC3)c2)C1` (centres undefined)?
CRFBP-R2 agonist: inactive; zfTRPN1 agonist: inactive; CRFBP-R2 block: 53.5; VIM-2 inh: inactive; TRPML3 agonist: inactive; IMP-1 inh: inactive

Results for O=C(CCNc1n[nH]c(=O)[nH]c1=O)N/N=C/c1ccc(C(F)(F)F)cc1 ?
CRFBP-R2 agonist: inactive; zfTRPN1 agonist: inactive; CRFBP-R2 block: inactive; VIM-2 inh: inactive; TRPML3 agonist: inactive; IMP-1 inh: inactive

Results for Cc1cc(OC(C)C(=O)NC2CC(C)(C)NC(C)(C)C2)c2c(C)c(C)c(=O)oc2c1 (centres undefined) ?
CRFBP-R2 agonist: inactive; CRFBP-R2 block: inactive

What do the screens show for `O=C(CSc1nc2ccccc2n1CCc1ccccc1)NC1CCS(=O)(=O)C1` (centres undefined)?
CRFBP-R2 agonist: inactive; zfTRPN1 agonist: inactive; CRFBP-R2 block: 60.0; VIM-2 inh: inactive; TRPML3 agonist: inactive; IMP-1 inh: inactive

How did N#Cc1c(-c2cccs2)nc(SCc2ccc(Cl)cc2)[nH]c1=O do in these assays?
CRFBP-R2 agonist: inactive; zfTRPN1 agonist: inactive; CRFBP-R2 block: 55; VIM-2 inh: inactive; TRPML3 agonist: inactive; IMP-1 inh: inactive

How did COc1ccc(C(=O)Nn2c(SCC(=O)N3CCC(C)CC3)nc3ccccc3c2=O)cc1 do in these assays?
CRFBP-R2 agonist: inactive; zfTRPN1 agonist: inactive; CRFBP-R2 block: inactive; VIM-2 inh: inactive; TRPML3 agonist: inactive; IMP-1 inh: inactive

How did Cc1[nH]c2ccccc2c1SCc1nnc(SCc2ccccc2)n1C do in these assays?
CRFBP-R2 agonist: inactive; zfTRPN1 agonist: inactive; CRFBP-R2 block: 115; VIM-2 inh: inactive; TRPML3 agonist: inactive; IMP-1 inh: inactive

Results for CCCCCCCCCCCC1=C(O)C(=O)C=C(O)C1=O ?
CRFBP-R2 agonist: 62; CRFBP-R2 block: inactive

How did CCOc1ccc(C2C=C(c3ccccc3)Nc3nnnn32)cc1 (centres undefined) do in these assays?
CRFBP-R2 agonist: inactive; zfTRPN1 agonist: inactive; CRFBP-R2 block: inactive; VIM-2 inh: inactive; TRPML3 agonist: inactive; IMP-1 inh: inactive

What do the screens show for `COc1c(F)c(F)c(C(=O)O)c(Nc2cccc(C)c2)c1F`?
CRFBP-R2 agonist: inactive; zfTRPN1 agonist: inactive; CRFBP-R2 block: inactive; VIM-2 inh: inactive; TRPML3 agonist: inactive; IMP-1 inh: inactive

What do the screens show for `COc1ccc(NC(=O)c2cc(-c3ccccc3OC)on2)cc1`?
CRFBP-R2 agonist: inactive; zfTRPN1 agonist: inactive; CRFBP-R2 block: 54; VIM-2 inh: inactive; TRPML3 agonist: inactive; IMP-1 inh: inactive

How did CC1CN(C(=S)Nc2cccc(Cl)c2Cl)CC(C)O1 (centres undefined) do in these assays?
CRFBP-R2 agonist: inactive; CRFBP-R2 block: inactive; VIM-2 inh: inactive; IMP-1 inh: inactive

Bioassay records as filed in PubChem BioAssay.
